Source: the EternaBench riboswitch data

Test system: MS2 coat protein
Assay: apparent Kd, MS2 coat protein; higher = weaker binding; RNA-MaP array; FMN 200 µM where present
Procedure, shortened: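 Two titrations, one without ligand and one with constant ligand, were run with SNAP-549-labelled MS2 coat protein from 0.7 or 1.5 nM, doubling to 3 µM. The targets were designs transcribed by stalled E. coli RNA polymerase on Illumina sequencing-chip clusters, in 100 mM Tris-HCl pH 7.5, 80 mM KCl, 4 mM MgCl2, BSA, DTT, yeast tRNA and Tween-20. The apparent Kd is the median of filtered per-cluster binding-curve fits, with green signal normalised to red-channel RNA signal and control-cluster median Fmax.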

[1] = designed as: OFF switch for flavin mononucleotide, no ligand
[2] = ligand present: flavin mononucleotide, designed as: OFF switch for flavin mononucleotide
[3] = designed as: ON switch for flavin mononucleotide, no ligand
[4] = ligand present: flavin mononucleotide, designed as: ON switch for flavin mononucleotide

Row | Sequence | apparent Kd [1] [nM] | apparent Kd [2] [nM] | apparent Kd [3] [nM] | apparent Kd [4] [nM]
1 | UGAAACUACGAGAAGGACAUGUGGUCCUUCAGUUACAUGAGGAUCACCCAUGUAGGAUAUCGUAGUUUCAGGAUCGUGAGAUCC | 32.8 | 11.7 |  | 
2 | UGAAAUCAUGUAGGAUAUGCAUGGCGAAGCUACGCAGAAGGACAUGAGGAUCACCCAUGUUAUAGCUACCCAAUUCGGUGGCAA | 56.3 | 152 |  | 
3 | UGAAAUCAUGUAGGAUAUGCAUGGCGAAGCUACGCAGAAGGACAUGAGGAUCACCCAUGUUAUAGCUACCCGUUACGGUGGCAA | 135 | 155 |  | 
4 | UGAAAUCAUGUAGGAUAUGCAUGGCGAAGCUACGCAGAAGGACAUGAGGAUCACCCAUGUUAUAGCUACUCAGUUCGGUGGCAA | 38.5 | 195 |  | 
5 | UGAACUUCAGAGAAGGUCGAAUCGCAACGGUUCGAAGGAUAUCUGGAAACAUGAGGAUCACCCAUGUAACCGGGUGGAUGUCCU | 56.8 | 246 |  | 
6 | UGAGCCGGCACUGAGGAUAUUCAUAAUAAAACAUGAGGAUCACCCAUGUAGGCCAGAAGGCCUUGGGAGAAGGCAGGUCGGCUCA |  |  | 257 | 23.3
7 | UGAGCUUGAGGAUAUACAUGACGUGCCGUAGCACGAGGUCUACAUGAGGAUCACCCAUGUAGAAGGCAAGUUCU | 29.6 | 192 |  | 
8 | UGAGUAGCGAAACAACGCACAUGAGGAUCACCCAUGUCUACACAGGAUAUGCGACGCUCCAGUUAGCAGAAGGGUGAACUCAAA |  |  | 36.4 | 89.7
9 | UGAUAAUACGUCAGGAUAUGCGUCAUAGAGAAGUGGUAGAAGGGACAUGAGGAUCACCCAUGUUUUGGGUUAUA | 132 | 93.5 |  | 
10 | UGAUACUAAGAGAAGGUUCAAACUACAUAUUACAUACAUGAGGAUCACCCAUGUUGGUGAAUAAGAAAGGAUAUUUUACUAUAU | 25.7 | 21.6 |  | 
11 | UGAUACUGAGAGAAGGUUCAAACUACAUAUUGCAUACAUGAGGAUCACCCAUGUUGGUGAAUAAGAAAGGAUAUUUUACUAUAU | 47 | 32.8 |  | 
12 | UGAUAGGACAGAGGAUAUACAGAUAGGAUCUACUAUCAAACAGUCCUGACAUGAGGAUCACCCAUGUAGAAGGCUGUCCUAUCU | 22.7 | 98.8 |  | 
13 | UGAUAGGACAGAGGAUAUACCGAUAGGAUCUACUAUCGAAUAAUCCUCACAUGAGGAUCACCCAUGUAGAAGGCUGUCCUAUCU | 19.7 | 144 |  | 
14 | UGAUAGGACAGAGGAUAUACGUAUAGUUACCUCUACAUGAGGAUCACCCAUGUAGAAGGCUGUCCUAUCUAAGUCGGAAACGAC | 4.77 | 5.78 |  | 
15 | UGAUAGGACAGAGGAUAUACGUAUAUUCUCCUAAACAUGAGGAUCACCCAUGUAGAAGGCUGUCCUAUCUAAGUCGGAAACGAC | 5.4 | 23.4 |  | 
16 | UGAUAGGACAGAGGAUAUACGUCCUAGAGAUACUAGGAAAGUUUCCUCACAUGAGGAUCACCCAUGUAGAAGGCUGUCCUAUCU | 19 | 472 |  | 
17 | UGAUCGAAAGAUCAUAGAUUCUGCUAGGAUAUGCAGAAGUUUCAAUUUACAUGAGGAUCACCCAUGUAGAAGGAGUAGAGUCUA | 5.48 | 5.98 |  | 
18 | UGAUCGAGAGAUCUUAGAUUCUGGUAGGAUAUACAUAUUGUAAUAUAGACAUGAGGAUCACCCAUGUAGAAGGACUAGAGUCUA | 6.6 | 11.5 |  | 
19 | UGAUCGAGAGAUCUUAGAUUCUGGUAGGAUAUACAUUAUAGAAGUUAUACAUGAGGAUCACCCAUGUAGAAGGACUAGAGUCUA | 5.73 | 7.54 |  | 
20 | UGAUCGAGAGAUCUUAGAUUCUGGUAGGAUAUACAUUAUAUAAGAUAUACAUGAGGAUCACCCAUGUAGAAGGACUAGAGUCUA | 6.47 | 7.39 |  | 
21 | UGAUCUGUCGCAGGAUAUUACGUUCGGGAUCUCACAUGAGGAUCACCCAUGUAAGAAGGGCGAACAGCAUUCCGGGUCGGGCAA | 19.6 | 75.4 |  | 
22 | UGAUCUUGAGUCAGGAUAUGCUGGUAUUUUUACCAGCAGAAGGGACAUGAGGAUCACCCAUGUUCUCACUUUUU | 10.1 | 13.4 |  | 
